Here are results for 36 molecules from ChEMBL document CHEMBL3813689, “Discovery of Potent Benzofuran-Derived Diapophytoene Desaturase (CrtN) Inhibitors with Enhanced Oral Bioavailability for the Treatment of Methicillin-Resistant Staphylococcus aureus (MRSA) Infections” (J Med Chem, 2016).

Data set [1] can be described thus: Aqueous solubility of the compound by HPLC method. It is filed as physicochemical. An outline of the steps:
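Calibration with standards at 50, 100, 200, 400 and 800 µg/mL in methanol (peak area vs concentration). 10 mg solid stirred in 1 mL pure water for 24 h, more added if still clear; syringe-filtered, 10 µL injected; solubility read from calibration curve.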

The target in data set [2] is T1, 4,4'-diapophytoene desaturase (4,4'-diaponeurosporene-forming) (Staphylococcus aureus (strain Newman), UniProt O07855).
T1 sequence (O07855 whole entry): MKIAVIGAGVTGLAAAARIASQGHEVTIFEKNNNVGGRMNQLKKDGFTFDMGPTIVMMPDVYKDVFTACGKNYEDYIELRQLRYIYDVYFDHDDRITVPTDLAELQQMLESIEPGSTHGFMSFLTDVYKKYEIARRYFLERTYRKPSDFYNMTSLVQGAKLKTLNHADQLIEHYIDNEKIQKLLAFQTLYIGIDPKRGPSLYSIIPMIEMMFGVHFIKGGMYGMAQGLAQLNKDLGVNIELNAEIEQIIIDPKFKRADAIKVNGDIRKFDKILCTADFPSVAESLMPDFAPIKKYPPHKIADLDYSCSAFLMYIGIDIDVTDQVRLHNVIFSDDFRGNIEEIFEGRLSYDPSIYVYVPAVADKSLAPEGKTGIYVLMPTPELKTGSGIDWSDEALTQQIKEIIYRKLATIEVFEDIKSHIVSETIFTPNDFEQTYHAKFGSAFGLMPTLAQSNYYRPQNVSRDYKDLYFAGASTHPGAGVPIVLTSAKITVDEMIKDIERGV
As to the kind of experiment: Inhibition of Staphylococcus aureus Newman 6His-tagged CrtN expressed in Escherichia coli BL21(DE3) using diapophytoene as substrate assessed as pigment formation after overnight incubation by spectrophotometric method. Further details: species or system Staphylococcus aureus subsp. aureus str. Newman. In outline:
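Lysate of E. coli BL21(DE3) expressing 6His-CrtN (IPTG 0.5 mM, 16 °C overnight), ~1.41 mg CrtN per reaction, with diapophytoene–phosphatidylcholine emulsion in 0.02 M HEPES pH 7.5 plus FAD. Anaerobic via glucose oxidase 20 U/mL, catalase 20000 U/mL, glucose 2 mM (final). Started with lysate, overnight at 37 °C; triplicate.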

Data set [3] has as its system Staphylococcus aureus. As to the kind of experiment: Inhibition of staphyloxanthin pigment formation in Staphylococcus aureus Newman after 48 hrs by spectrophotometric method. It is filed as functional, organism-based. In outline: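 Compounds as 20 mM DMSO stocks, serial 2-fold dilutions in DMSO; 40 µL added to 4 mL TSB culture, 37 °C for 48 h, in triplicate. Cells washed twice with PBS, pigment extracted with methanol, OD450 measured; IC50 from dose-response curve fit of OD data.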

Data set [4] deals with Trichophyton mentagrophytes. As to the kind of experiment: Antifungal activity against Trichophyton mentagrophytes measured after 7 days by serial dilution method. It is filed as functional. An outline of the steps: (§1)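 Broth serial dilution MIC per NCCLS in RPMI 1640 buffered with 0.165 M MOPS; compounds in DMSO diluted in medium. Dermatophytes incubated at 28 °C, read at 7 days. MIC taken as lowest concentration giving ≥80% growth inhibition versus control (turbidity).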

A further data set deals with Nannizzia gypsea. As to the kind of experiment: Antifungal activity against Microsporum gypseum measured after 7 days by serial dilution method. It is filed as functional. In outline: as §1
In the next data set the test system is Trichophyton verrucosum. The experiment in a line: Antifungal activity against Trichophyton verrucosum measured after 7 days by serial dilution method. It is filed as functional. An outline of the steps:
as §1

The next data set deals with Trichophyton rubrum. As to the kind of experiment: Antifungal activity against Trichophyton rubrum measured after 7 days by serial dilution method. It is filed as functional. An outline of the steps: as §1
Data set [5] has as its system Staphylococcus aureus. The experiment in a line: Antibacterial activity against Staphylococcus aureus Mu50 infected Balb/c mouse assessed as reduction of bacterial survival in liver at 1.3 mg, ip bid administered for 4.5 days followed by bacterial infection measured after 5 days. It is filed as functional.
Data set [6] concerns Staphylococcus aureus. The experiment in a line: Antibacterial activity against Staphylococcus aureus USA400 MW2 infected Balb/c mouse assessed as reduction of bacterial survival in liver at 1.3 mg, ip bid administered for 4.5 days followed by bacterial infection measured after 5 days. It is filed as functional. An outline of the steps:
(§2)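 Female BALB/c mice, 6–8 weeks. Compound in sterile water ip once and every 12 h for 108 h, total 50 or 200 mg/kg; water controls. Infected 12 h after first dose with 4 × 10^7 CFU USA400 MW2 (100 µL). Killed 5 days post infection; liver or kidney CFU counted on TSA after homogenising in PBS/0.1% Triton X-100. n = 13; two-tailed Mann-Whitney.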

Data set [7] relates to Staphylococcus aureus. As to the kind of experiment: Antibacterial activity against Staphylococcus aureus Mu50 infected Balb/c mouse assessed as reduction of bacterial survival in kidney at 5.2 mg, ip bid administered for 4.5 days followed by bacterial infection measured after 5 days. It is filed as functional.
Data set [8] relates to Staphylococcus aureus. As to the kind of experiment: Antibacterial activity against Staphylococcus aureus Mu50 infected Balb/c mouse assessed as reduction of bacterial survival in liver at 5.2 mg, ip bid for 4.5 days administered for 4.5 days followed by bacterial infection measured after 5 days. It is filed as functional.
Data set [9] deals with Staphylococcus aureus. As to the kind of experiment: Antibacterial activity against Staphylococcus aureus Mu50 infected Balb/c mouse assessed as reduction of bacterial survival in kidney at 1.3 mg, ip bid administered for 4.5 days followed by bacterial infection measured after 5 days. It is filed as functional.
Data set [10] deals with Staphylococcus aureus. The experiment in a line: Antibacterial activity against Staphylococcus aureus USA400 MW2 infected Balb/c mouse assessed as reduction of bacterial survival in kidney at 5.2 mg, ip bid administered for 4.5 days followed by bacterial infection measured after 5 days. It is filed as functional. An outline of the steps:
as §2

Data set [11] concerns Staphylococcus aureus. The experiment in a line: Antibacterial activity against Staphylococcus aureus USA400 MW2 infected Balb/c mouse assessed as reduction of bacterial survival in liver at 5.2 mg, ip bid administered for 4.5 days followed by bacterial infection measured after 5 days. It is filed as functional. In outline: as §2
Data set [12] relates to Staphylococcus aureus. As to the kind of experiment: Antibacterial activity against Staphylococcus aureus USA400 MW2 infected Balb/c mouse assessed as reduction of bacterial survival in kidney at 1.3 mg, ip bid administered for 4.5 days followed by bacterial infection measured after 5 days. It is filed as functional, organism-based. An outline of the steps:
as §2

Data set [13] has as its target T2, 4,4'-diapophytoene desaturase (4,4'-diaponeurosporene-forming) (Staphylococcus aureus (strain Newman)) (UniProt O07855).
T2 sequence (whole entry): T1 sequence (O07855 whole entry)
Conditions: Staphylococcus aureus subsp. aureus str. Newman; 100 uM.

Converted amounts (≈) assume the structure as drawn. The source made the active and inactive calls. The calls are words filed in the database; no cut-off is given here.

One may read the solubility as how much of the substance goes into solution per volume. A higher solubility goes with a readily soluble substance. A word on the IC50: it is the concentration that inhibits the measured activity by half. As for `CN(C/C=C/c1ccc(Cl)cc1Cl)Cc1cccc2ccoc12.Cl`, the solubility in data set [1] worked out at 7200 µg/mL. Further, the IC50 in [2] amounted to 740 nM; in the data set on Staphylococcus aureus [3] it was 8.21 nM. The molecule `Cc1ccc(/C=C/CN(C)Cc2cccc3ccoc23)cc1` returned an IC50 with Staphylococcus aureus [3] of 35.2 nM. The molecule `CN(C/C=C/c1ccc([N+](=O)[O-])cc1)Cc1cccc2ccoc12` came in with an IC50 in the data set with Staphylococcus aureus [3] of 71.7 nM.

`CN(C/C=C/c1cccc([N+](=O)[O-])c1)Cc1cccc2ccoc12` had an IC50 with Staphylococcus aureus [3] of over 1000 nM.

`COC(=O)c1ccc(/C=C/CN(C)Cc2cccc3ccoc23)cc1`: the IC50 with Staphylococcus aureus [3] was determined as 16.9 nM.

`C/C=C/CN(C)Cc1cccc2ccoc12` had a concentration for half-maximal inhibition (IC50) in the data set with Staphylococcus aureus [3] of over 1000 nM. In general, MIC80 refers to an inhibitory concentration at the 80% level, which refers to growth in some studies and to a panel of isolates in others. The low end stands for higher susceptibility, the high end for lower susceptibility. For `CC(=O)N1CCN(c2ccc(OCC3COC(Cn4ccnc4)(c4ccc(Cl)cc4Cl)O3)cc2)CC1` (stereo not given) [KETOCONAZOLE], the “MIC=<80” value in data set [4] was 0.0625 µg/mL (≈ 0.118 µM). Besides, the “MIC80 (lowest concentration giving ≥80% growth inhibition)” value against Nannizzia gypsea amounted to 2 µg/mL (≈ 3.76 µM); in the data set on Trichophyton verrucosum, 0.0625 µg/mL (≈ 0.118 µM). In addition, the MIC80 with Trichophyton rubrum amounted to 0.5 µg/mL (≈ 0.941 µM).

Take `CN(C/C=C/c1ccc2ccccc2c1)Cc1cccc2ccoc12`: the IC50 in the data set with Staphylococcus aureus [3] was 17.1 nM. In the case of `CN(C/C=C/c1ccccc1)Cc1cccc2ccoc12`, the IC50 with Staphylococcus aureus [3] is 247 nM. In the data set with Staphylococcus aureus [3], `CN(C/C=C/c1ccc(C(C)(C)C)cc1)Cc1cccc2ccoc12` displayed an IC50 of 46.7 nM. For `CN(C/C=C/c1ccc(Br)cc1)Cc1cccc2ccoc12.Cl`, the concentration in solution in [1] (solubility) was 3900 µg/mL. Besides, the IC50 in [2] is 355 nM; with Staphylococcus aureus [3], 6.44 nM. `CCN(C/C=C/c1ccccc1)Cc1cccc2ccoc12`: the IC50 in the data set with Staphylococcus aureus [3] is over 1000 nM. As to `CN(C/C=C/c1ccccc1[N+](=O)[O-])Cc1cccc2ccoc12`, the half-maximal inhibitory concentration (IC50) in the data set with Staphylococcus aureus [3] is over 1000 nM. `CN(CC/C=C/c1ccccc1)Cc1cccc2ccoc12`: the IC50 with Staphylococcus aureus [3] is over 1000 nM. For `C[C@@H](c1ncncc1F)[C@](O)(Cn1cncn1)c1ccc(F)cc1F` [VORICONAZOLE], in data set [4], the “MIC=<80” value amounted to 0.03125 µg/mL (≈ 0.0895 µM). Besides, the “MIC80 (lowest concentration giving ≥80% growth inhibition)” value in the data set with Nannizzia gypsea stood at 0.25 µg/mL (≈ 0.716 µM); in the data set with Trichophyton verrucosum it was 0.03125 µg/mL (≈ 0.0895 µM). Besides, the MIC80 in the data set on Trichophyton rubrum came out at 0.03125 µg/mL (≈ 0.0895 µM).

As to `OC(Cn1cncn1)(Cn1cncn1)c1ccc(F)cc1F` [FLUCONAZOLE], the “MIC=<80” value in data set [4] stood at 2 µg/mL (≈ 6.53 µM); in the data set with Nannizzia gypsea, 8 µg/mL (≈ 26.1 µM); with Trichophyton verrucosum, 2 µg/mL (≈ 6.53 µM); in the data set with Trichophyton rubrum, 1 µg/mL (≈ 3.27 µM).

In the data set on Staphylococcus aureus [3], `CN(CC#Cc1ccccc1)Cc1cccc2ccoc12` returned an IC50 of 164 nM.

As to `Cc1cccc(/C=C/CN(C)Cc2cccc3ccoc23)c1`, in the data set on Staphylococcus aureus [3], the IC50 was over 1000 nM. As to `O=P([O-])([O-])C(CCCc1cccc(Cc2ccccc2)c1)S(=O)(=O)[O-].[K+].[K+].[K+]` (stereo not given), the Activity in the data set with Staphylococcus aureus [5] is on record as 1.87 deltalog10CFU; with Staphylococcus aureus [6] it was 0.25 deltalog10CFU; in the data set on Staphylococcus aureus [7] it was 0.3 deltalog10CFU; in the data set on Staphylococcus aureus [8], 2.84 deltalog10CFU; in the data set on Staphylococcus aureus [9], 0.25 deltalog10CFU; in the data set on Staphylococcus aureus [10] it was 1.14 deltalog10CFU. In the data set on Staphylococcus aureus [11], the Activity turned out to be 1.58 deltalog10CFU. Besides, the outcome with Staphylococcus aureus [12] was Active. As to `CN(C/C=C/c1cccc(F)c1)Cc1cccc2ccoc12`, in the data set on Staphylococcus aureus [3], inhibition was half-maximal at 513 nM (IC50). As for `CN(C/C=C/c1ccc(F)cc1)Cc1cccc2ccoc12`, the IC50 with Staphylococcus aureus [3] is 31.2 nM.

As to `CN(C/C=C/c1ccccc1)Cc1cccc2ccccc12`, the inhibition entry in data set [13] is “Active”. For the molecule `CN(C/C=C/c1ccccc1F)Cc1cccc2ccoc12`, half-maximal inhibition in the data set with Staphylococcus aureus [3] (IC50) required 288 nM. `C(=C\c1ccccc1)/CNCc1cccc2ccoc12`: the IC50 in the data set with Staphylococcus aureus [3] was over 1000 nM. On the same count and under the same terms, the same measure for `CN(C/C=C/c1ccco1)Cc1cccc2ccoc12`: over 1000 nM; for `CN(CCCc1ccccc1)Cc1cccc2ccoc12`: over 1000 nM; for `CN(Cc1cccc2ccoc12)C[C@@H]1C[C@H]1c1ccccc1`: over 1000 nM. For the molecule `CN(C/C=C/C=C/c1ccccc1)Cc1cccc2ccoc12`, the IC50 in the data set with Staphylococcus aureus [3] is 4.2 nM.

Molecule `CN(C/C=C/C1CCCCC1)Cc1cccc2ccoc12` came in with an IC50 in the data set with Staphylococcus aureus [3] of over 1000 nM. `CN(C/C=C/c1ccc(Cl)cc1)Cc1cccc2ccoc12.Cl` gave a solubility in [1] of 7400 µg/mL. For the same molecule, the results for the 50% inhibitory concentration (IC50) (in data set [2]; with Staphylococcus aureus [3]) were 219 nM and 6.2 nM, respectively. On to `C/C(=C\c1ccccc1)CN(C)Cc1cccc2ccoc12`, for which the IC50 in the data set on Staphylococcus aureus [3] was over 1000 nM. `CN(C/C=C/c1ccccc1)Cc1cccc2occc12` displayed an IC50 in the data set with Staphylococcus aureus [3] of 759 nM. On to `CC(C)N(C/C=C/c1ccccc1)Cc1cccc2ccoc12`, for which the IC50 with Staphylococcus aureus [3] was over 1000 nM. In data set [1], `COc1ccc(/C=C/CN(C)Cc2cccc3ccoc23)cc1.Cl` returned a solubility of 19700 µg/mL. Also, the IC50 in data set [2] was 684 nM; with Staphylococcus aureus [3], 11.1 nM. With `CN(C/C=C/c1cccc2ccccc12)Cc1cccc2ccoc12`, the IC50 in the data set with Staphylococcus aureus [3] came out at 888 nM.

Turning to `CN(C/C=C/C1CCCC1)Cc1cccc2ccoc12`, the IC50 in the data set with Staphylococcus aureus [3] is over 1000 nM.
